The results in this text go back to ChEMBL document CHEMBL1155082, “Chemo-enzymatic synthesis of a series of 2,4-syn-functionalized (S)-glutamate analogues: new insight into the structure-activity relation of ionotropic glutamate receptor subtypes 5, 6, and 7” (J Med Chem, 2008).

One assay deals with Glutamate NMDA receptor. The assay is described as follows: Displacement of [3H]CGP 39653 from NMDA receptor in rat synaptosomes. Type of assay: subcellular, Brain.
Assay [1] in a line: Displacement of [3H]KA from KA receptor in rat synaptosomes. Type of assay: subcellular, Brain.
A short description of assay [2]: Displacement of [3H]AMPA from AMPA receptor in rat synaptosomes. The format is subcellular, Brain.
In assay [3] the target is Metabotropic glutamate receptor 1 (Rattus norvegicus, UniProt P23385). The assay is described as follows: Activity at rat mGluR1 expressed in HEK293 cells assessed as calcium mobilization by FLIPR. Type of assay: functional, cell-based. The method, boiled down:
(§1)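 Rat receptor cDNA transiently transfected into HEK293 (Lipofectamine Plus), seeded 24 h later, assayed next day. Cells loaded with 3 µM Fluo-4/0.01% pluronic in HEPES-buffered HBSS pH 7.4 with BSA and 2.5 mM probenecid, 1 h, 37 °C. Glutamate at EC80 or EC10 added with compound. FLIPR read over 3 min at room temperature. Maximum fluorescence change fitted by Hill equation.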

Assay [4] addresses Glutamate receptor ionotropic, kainate 1 (Rattus norvegicus, UniProt P22756). In words: Displacement of [3H]SYM2081 from rat recombinant iGluR5.
In assay [5] the target is Metabotropic glutamate receptor 3 (Rattus norvegicus, UniProt P31422). In words: Displacement of [3H][…] from rat mGluR3 expressed in CHO cells by SPA. Type of assay: cell-based. The method, boiled down: (§2)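 Membranes from transiently transfected CHO cells harvested 48 h post-transfection, protein by Bradford, stored at -80 °C. SPA binding at 10 µg protein/well in 50 mM Tris-HCl pH 7.0 with 2 mM MgCl2, 2 nM [3H]LY341495 and WGA-SPA beads. Incubated 45 min on ice, then overnight at 4 °C. Nonspecific binding with 10 µM LY341495. Ki by Cheng-Prusoff.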

The target of assay [6] is Metabotropic glutamate receptor 4 (Homo sapiens, UniProt Q14833). The assay is described as follows: Activity at mGluR4 assessed as calcium mobilization by FLIPR. The format is functional.
Assay [7] addresses T1, Metabotropic glutamate receptor 2 (Rattus norvegicus, UniProt P31421). In words: Activity at rat mGluR2 expressed in CHO cells assessed as calcium mobilization by FLIPR. The format is functional, cell-based. The method, boiled down:
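Rat mGluR2 cDNA co-transfected 8:2 with C. elegans GR Qi3 chimera cDNA into CHO cells (Lipofectamine Plus, 10 µg DNA/~7×10^6 cells). Fluo-4 loading for 1 h at 37 °C. Stimulation with EC80 or EC10 glutamate plus compound. FLIPR maximum fluorescence change over 3 min at room temperature, baseline-subtracted, fitted by Hill equation.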

Assay [8] deals with Glutamate receptor ionotropic, kainate 2 (Rattus norvegicus, UniProt P42260). In words: Displacement of [3H]SYM2081 from rat recombinant iGluR6.
In assay [9] the target is T1, Metabotropic glutamate receptor 2. In words: Displacement of [3H][…] from rat mGluR2 expressed in CHO cells by SPA. Type of assay: cell-based. In short, it runs like this: as §2
Assay [10] has as its target Metabotropic glutamate receptor 5 (Rattus norvegicus, UniProt P31424). The assay is described as follows: Activity at rat mGluR5 expressed in HEK293 cells assessed as calcium mobilization by FLIPR. Type of assay: functional, cell-based. The method, boiled down:
as §1

The test system of assay [11] is Escherichia coli. The assay is described as follows: Activity at Escherichia coli JM103 aspartate aminotransferase. The method, boiled down:
(§3)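 E. coli AAT purified from overexpressing JM103 carrying pUC119-aspC. Run at 25 °C in 0.1 M potassium phosphate pH 7.6 with 40 mM Asp, 0.2 mM NADH, 0.1-10 mM ketoacid substrate, 0.05 UI AAT and 2 UI malic dehydrogenase coupling. Rates taken from linear OD decay at 340 nm. Kinetic parameters and standard errors from Hanes-Woolf plot by least squares.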

Assay [12] relates to Escherichia coli. In words: Activity at Escherichia coli JM103 aspartate aminotransferase relative to alpha-ketoglutarate. In short, it runs like this: as §3
The target in assay [13] is T2, Glutamate receptor ionotropic, kainate 4 (Rattus norvegicus, UniProt Q01812).
T2 sequence (Q01812 whole entry): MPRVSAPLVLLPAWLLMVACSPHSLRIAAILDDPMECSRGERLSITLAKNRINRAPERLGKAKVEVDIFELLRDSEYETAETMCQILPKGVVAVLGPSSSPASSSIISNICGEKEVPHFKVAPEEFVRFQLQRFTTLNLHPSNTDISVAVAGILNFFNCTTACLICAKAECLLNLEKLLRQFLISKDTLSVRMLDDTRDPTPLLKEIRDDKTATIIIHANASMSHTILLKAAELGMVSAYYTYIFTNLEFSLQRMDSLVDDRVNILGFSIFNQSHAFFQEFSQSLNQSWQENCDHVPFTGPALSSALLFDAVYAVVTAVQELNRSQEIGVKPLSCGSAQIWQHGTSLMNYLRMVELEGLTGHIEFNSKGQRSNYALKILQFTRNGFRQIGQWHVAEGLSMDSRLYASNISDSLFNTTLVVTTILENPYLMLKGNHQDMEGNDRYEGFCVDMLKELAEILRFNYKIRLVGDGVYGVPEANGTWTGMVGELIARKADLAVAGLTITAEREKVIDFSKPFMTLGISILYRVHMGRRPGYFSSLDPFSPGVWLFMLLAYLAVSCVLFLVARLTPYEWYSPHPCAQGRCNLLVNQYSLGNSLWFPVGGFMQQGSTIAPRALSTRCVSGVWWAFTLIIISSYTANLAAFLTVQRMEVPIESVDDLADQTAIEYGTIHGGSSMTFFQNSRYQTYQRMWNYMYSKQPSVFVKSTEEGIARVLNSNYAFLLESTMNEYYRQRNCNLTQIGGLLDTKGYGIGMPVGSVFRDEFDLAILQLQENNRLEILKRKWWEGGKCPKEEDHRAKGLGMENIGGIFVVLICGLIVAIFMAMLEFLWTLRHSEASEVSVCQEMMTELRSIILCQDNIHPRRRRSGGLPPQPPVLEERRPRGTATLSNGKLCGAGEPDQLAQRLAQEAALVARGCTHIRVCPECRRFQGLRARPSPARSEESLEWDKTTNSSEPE
In words: Binding affinity to rat cloned KA1 receptor.

Sequence of Metabotropic glutamate receptor 5 (P31424 whole entry): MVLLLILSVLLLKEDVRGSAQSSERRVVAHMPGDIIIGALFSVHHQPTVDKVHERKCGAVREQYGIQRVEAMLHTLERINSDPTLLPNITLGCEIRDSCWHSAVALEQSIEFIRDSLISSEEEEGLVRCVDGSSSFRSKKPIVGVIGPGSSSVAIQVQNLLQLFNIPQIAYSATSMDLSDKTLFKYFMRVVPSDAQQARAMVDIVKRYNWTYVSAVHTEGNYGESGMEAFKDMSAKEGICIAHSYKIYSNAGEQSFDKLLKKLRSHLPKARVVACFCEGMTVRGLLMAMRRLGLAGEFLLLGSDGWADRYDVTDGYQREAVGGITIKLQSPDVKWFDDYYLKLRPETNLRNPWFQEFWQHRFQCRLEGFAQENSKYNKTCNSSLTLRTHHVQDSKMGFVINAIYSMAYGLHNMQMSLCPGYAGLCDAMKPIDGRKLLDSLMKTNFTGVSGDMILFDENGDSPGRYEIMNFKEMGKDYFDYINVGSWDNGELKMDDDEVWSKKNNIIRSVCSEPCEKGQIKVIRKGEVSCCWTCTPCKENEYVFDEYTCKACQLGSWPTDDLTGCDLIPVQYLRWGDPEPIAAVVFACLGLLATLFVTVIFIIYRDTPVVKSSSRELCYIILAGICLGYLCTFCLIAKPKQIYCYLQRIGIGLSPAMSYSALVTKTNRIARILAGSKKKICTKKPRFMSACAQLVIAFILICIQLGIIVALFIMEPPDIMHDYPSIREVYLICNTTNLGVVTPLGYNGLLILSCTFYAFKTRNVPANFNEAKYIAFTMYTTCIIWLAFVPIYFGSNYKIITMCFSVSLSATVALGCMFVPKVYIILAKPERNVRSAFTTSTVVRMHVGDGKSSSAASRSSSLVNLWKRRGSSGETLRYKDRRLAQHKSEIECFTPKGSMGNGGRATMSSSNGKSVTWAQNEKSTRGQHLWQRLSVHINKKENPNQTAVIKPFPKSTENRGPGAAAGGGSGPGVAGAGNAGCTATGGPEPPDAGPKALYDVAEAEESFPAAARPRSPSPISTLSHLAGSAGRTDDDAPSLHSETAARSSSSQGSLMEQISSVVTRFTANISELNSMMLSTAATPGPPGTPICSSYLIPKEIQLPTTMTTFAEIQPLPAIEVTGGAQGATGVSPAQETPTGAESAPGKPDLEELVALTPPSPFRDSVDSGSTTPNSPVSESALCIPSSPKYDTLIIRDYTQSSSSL
T1 sequence (P31421 whole entry): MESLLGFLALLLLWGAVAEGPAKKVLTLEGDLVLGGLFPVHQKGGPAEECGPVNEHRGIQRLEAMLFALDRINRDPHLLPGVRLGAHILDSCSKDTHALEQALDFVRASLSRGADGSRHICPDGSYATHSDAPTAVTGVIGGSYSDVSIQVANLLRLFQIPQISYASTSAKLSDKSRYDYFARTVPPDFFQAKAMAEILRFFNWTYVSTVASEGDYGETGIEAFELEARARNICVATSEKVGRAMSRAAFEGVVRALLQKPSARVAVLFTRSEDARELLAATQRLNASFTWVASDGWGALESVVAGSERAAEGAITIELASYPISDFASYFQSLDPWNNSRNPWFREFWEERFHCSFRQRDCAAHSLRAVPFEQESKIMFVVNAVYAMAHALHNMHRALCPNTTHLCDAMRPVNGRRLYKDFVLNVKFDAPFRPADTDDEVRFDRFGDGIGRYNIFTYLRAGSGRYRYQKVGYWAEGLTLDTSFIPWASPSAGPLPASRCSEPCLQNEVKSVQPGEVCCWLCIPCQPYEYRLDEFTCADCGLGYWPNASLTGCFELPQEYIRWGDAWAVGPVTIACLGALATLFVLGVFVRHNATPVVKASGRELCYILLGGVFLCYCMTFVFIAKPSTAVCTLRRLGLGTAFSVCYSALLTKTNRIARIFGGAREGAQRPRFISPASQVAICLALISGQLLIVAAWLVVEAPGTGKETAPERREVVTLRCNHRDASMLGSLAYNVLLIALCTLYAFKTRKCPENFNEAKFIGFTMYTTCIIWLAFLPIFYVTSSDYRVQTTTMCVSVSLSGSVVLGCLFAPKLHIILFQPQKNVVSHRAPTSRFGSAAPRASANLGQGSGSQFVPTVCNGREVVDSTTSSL
Sequence of Metabotropic glutamate receptor 3 (P31422 whole entry): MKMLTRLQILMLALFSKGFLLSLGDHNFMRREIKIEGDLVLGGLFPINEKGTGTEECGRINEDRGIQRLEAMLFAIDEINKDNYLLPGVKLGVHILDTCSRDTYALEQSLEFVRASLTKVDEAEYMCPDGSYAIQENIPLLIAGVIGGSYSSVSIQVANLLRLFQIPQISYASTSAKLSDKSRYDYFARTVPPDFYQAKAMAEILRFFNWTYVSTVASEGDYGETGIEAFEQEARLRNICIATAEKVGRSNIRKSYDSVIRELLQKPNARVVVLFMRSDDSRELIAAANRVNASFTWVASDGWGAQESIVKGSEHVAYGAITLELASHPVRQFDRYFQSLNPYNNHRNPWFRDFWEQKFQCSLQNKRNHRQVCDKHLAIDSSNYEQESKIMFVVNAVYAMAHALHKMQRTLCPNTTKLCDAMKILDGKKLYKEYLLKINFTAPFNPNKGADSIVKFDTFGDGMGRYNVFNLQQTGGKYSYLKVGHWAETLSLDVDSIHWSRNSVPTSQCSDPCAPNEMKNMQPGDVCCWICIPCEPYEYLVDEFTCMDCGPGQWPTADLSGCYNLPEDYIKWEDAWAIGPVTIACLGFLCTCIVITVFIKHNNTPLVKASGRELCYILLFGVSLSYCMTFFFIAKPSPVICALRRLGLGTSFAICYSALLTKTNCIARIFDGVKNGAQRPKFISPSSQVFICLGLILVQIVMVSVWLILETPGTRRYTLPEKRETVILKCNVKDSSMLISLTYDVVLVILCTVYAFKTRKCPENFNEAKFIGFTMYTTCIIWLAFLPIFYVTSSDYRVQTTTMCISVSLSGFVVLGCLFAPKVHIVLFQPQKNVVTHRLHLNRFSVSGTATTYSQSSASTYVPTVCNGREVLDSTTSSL
Sequence of Metabotropic glutamate receptor 1 (P23385 whole entry): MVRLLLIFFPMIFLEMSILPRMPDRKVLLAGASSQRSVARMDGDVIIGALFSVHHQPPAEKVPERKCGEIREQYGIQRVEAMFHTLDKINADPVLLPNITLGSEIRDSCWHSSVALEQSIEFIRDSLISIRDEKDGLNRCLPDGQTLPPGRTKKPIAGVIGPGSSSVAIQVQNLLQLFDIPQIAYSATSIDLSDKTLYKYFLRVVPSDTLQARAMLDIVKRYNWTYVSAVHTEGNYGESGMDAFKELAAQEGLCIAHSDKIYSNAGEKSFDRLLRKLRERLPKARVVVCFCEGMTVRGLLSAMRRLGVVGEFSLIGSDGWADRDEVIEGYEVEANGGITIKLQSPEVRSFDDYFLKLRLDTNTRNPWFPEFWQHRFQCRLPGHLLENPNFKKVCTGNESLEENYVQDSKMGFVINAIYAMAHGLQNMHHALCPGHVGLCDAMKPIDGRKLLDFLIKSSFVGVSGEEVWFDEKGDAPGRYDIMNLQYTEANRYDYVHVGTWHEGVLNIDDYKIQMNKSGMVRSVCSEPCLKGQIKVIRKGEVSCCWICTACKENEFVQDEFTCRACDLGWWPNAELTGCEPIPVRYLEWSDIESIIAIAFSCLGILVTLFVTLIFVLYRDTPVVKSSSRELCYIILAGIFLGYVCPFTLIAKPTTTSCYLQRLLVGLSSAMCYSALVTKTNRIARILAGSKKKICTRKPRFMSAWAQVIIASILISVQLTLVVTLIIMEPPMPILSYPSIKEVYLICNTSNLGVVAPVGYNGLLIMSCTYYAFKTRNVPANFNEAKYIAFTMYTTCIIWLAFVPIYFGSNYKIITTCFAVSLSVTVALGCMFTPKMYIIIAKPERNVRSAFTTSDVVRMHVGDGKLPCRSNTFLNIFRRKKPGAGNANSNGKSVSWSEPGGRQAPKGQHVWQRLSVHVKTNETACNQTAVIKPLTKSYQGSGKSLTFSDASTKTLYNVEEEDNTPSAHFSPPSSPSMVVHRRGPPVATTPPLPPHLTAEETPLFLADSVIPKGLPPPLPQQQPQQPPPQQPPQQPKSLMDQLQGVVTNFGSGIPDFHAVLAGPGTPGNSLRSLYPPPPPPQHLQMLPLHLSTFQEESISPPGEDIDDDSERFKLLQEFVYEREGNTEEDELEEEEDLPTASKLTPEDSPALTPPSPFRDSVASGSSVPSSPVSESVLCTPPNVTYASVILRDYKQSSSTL
Sequence of Glutamate receptor ionotropic, kainate 1 (P22756 whole entry): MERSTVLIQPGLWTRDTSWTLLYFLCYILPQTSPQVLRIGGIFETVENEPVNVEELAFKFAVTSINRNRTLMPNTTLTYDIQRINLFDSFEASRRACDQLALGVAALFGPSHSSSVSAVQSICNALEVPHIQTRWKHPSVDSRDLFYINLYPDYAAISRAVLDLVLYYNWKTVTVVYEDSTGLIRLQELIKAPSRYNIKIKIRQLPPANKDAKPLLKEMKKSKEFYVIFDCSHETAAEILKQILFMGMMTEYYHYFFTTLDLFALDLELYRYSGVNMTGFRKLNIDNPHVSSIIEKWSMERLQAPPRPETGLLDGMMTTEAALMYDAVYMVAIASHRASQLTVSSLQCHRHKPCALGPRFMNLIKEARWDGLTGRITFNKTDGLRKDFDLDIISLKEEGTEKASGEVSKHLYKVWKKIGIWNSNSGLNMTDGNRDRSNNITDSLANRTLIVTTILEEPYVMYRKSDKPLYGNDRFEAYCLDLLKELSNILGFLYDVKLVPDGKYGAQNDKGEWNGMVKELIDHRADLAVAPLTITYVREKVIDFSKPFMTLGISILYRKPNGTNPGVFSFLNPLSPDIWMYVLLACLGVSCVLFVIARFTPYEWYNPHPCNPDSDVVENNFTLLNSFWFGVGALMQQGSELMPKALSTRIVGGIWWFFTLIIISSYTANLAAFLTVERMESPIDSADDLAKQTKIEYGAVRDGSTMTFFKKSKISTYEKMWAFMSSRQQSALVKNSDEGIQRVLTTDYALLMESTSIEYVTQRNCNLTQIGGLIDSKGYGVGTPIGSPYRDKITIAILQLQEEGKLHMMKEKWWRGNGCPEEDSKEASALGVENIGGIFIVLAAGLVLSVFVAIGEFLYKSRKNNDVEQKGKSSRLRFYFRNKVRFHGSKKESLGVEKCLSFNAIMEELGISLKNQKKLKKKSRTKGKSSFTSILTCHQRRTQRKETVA

`N[C@@H](C[C@@H](CO)C(=O)O)C(=O)O` registered a Ki on Glutamate NMDA receptor of 15 µM. In addition, the IC50 turned out to be 0.24 µM in assay [1] and 44 µM in assay [2]. Further, the pIC50 in assay [1] stood at 6.62; in assay [2] it was 4.35.

For `CCNC(=O)CC[C@H](C[C@H](N)C(=O)O)C(=O)O`, the EC50 in assay [3], in [6], in [7] and in assay [10] was more than 100 µM in each case. Besides, the Ki was 0.641 µM in assay [4] (read-out: Ki); more than 1000 µM in assay [5]; 10.6 µM in assay [8] (read-out: Ki); 10.2 µM in assay [8] (read-out: pKi (converted)); more than 1000 µM in assay [9]; more than 100 µM at Glutamate NMDA receptor. Also, the figures for the IC50 in assay [1] and in [2] were 41 µM and 74 µM, respectively. Moreover, the pIC50 is 4.39 in assay [1] and 4.13 in assay [2].

Regarding `O=C(O)CC(CC(=O)C(=O)O)C(=O)O` (racemic), in the assay with Escherichia coli [11], the Michaelis constant (Km) came to 30100 µM. Besides, the kcat in the assay on Escherichia coli [12] was 1.1%.

Turning to `O=C(O)C(=O)CC(CO)C(=O)O` (racemic), the Km in the assay with Escherichia coli [11] was determined as 4700 µM. Also, in the assay on Escherichia coli [12], the kcat was found to be 1.6%.

`CNC(=O)CC[C@H](C[C@H](N)C(=O)O)C(=O)O`: the EC50 in [3], in assay [6], in assay [7] and in assay [10] was more than 100 µM each time. Further, the Ki in assay [4] (read-out: Ki) is 0.00381 µM; in assay [5] it was more than 1000 µM; in assay [8] (read-out: Ki) it was 0.123 µM; in assay [8] (read-out: pKi (converted)), 0.12 µM; in assay [9] it was more than 1000 µM; at Glutamate NMDA receptor it was more than 100 µM. Also, the concentration for half-maximal inhibition (IC50) in [1] was 29 µM; in [2], 32 µM. In addition, the negative logarithm of the IC50 (pIC50) is 4.54 in assay [1] and 4.51 in [2].

As to `COC(=O)CC[C@H](C[C@H](N)C(=O)O)C(=O)O`, the half-maximal effective concentration (EC50) in assay [3], in [6], in assay [7] and in assay [10] was more than 100 µM throughout. Besides, the Ki is 0.0428 µM in [4] (read-out: Ki); 0.0417 µM in assay [4] (read-out: pKi (converted)); more than 1000 µM in [5]; 6.67 µM in assay [8] (read-out: Ki); 6.17 µM in assay [8] (read-out: pKi (converted)); more than 1000 µM in [9]. The molecule further displayed a Ki on Glutamate NMDA receptor of more than 100 µM. The IC50 in assay [1] turned out to be 7.9 µM; in [2], 31 µM. Besides, the pIC50 in assay [1] turned out to be 5.1; in assay [2], 4.51.

With `N[C@@H](C[C@@H](CCC(=O)NCc1ccccc1)C(=O)O)C(=O)O`, the Ki in assay [4] (read-out: Ki) is 0.138 µM; in assay [8] (read-out: Ki) it was more than 100 µM; at Glutamate NMDA receptor, 72 µM. The IC50 in assay [1] and in assay [2] was more than 100 µM throughout.

Turning to `C[C@H](C[C@H](N)C(=O)O)C(=O)O` [2S,4R-4-METHYLGLUTAMATE], in [8] (read-out: Ki), the Ki came to 0.017 µM.

In the case of `N[C@@H](C[C@@H](CC(=O)O)C(=O)O)C(=O)O`, the Ki at Glutamate NMDA receptor was more than 100 µM. In assay [1], this molecule displayed a 50% inhibitory concentration (IC50) of 39 µM and a pIC50 of 4.41. The IC50 in assay [2] is more than 100 µM.

As to `COC(=O)CC(CC(=O)C(=O)O)C(=O)O` (racemic), in the assay on Escherichia coli [11], the Km came to 1800 µM. The kcat in the assay on Escherichia coli [12] stood at 41%.

`NC(=O)CC[C@H](C[C@H](N)C(=O)O)C(=O)O`: the EC50 in assay [3], in assay [6], in [7] and in [10] was more than 100 µM each time. The Ki is 0.00745 µM in assay [4] (read-out: Ki); more than 1000 µM in [5]; 9.66 µM in assay [8] (read-out: Ki); more than 1000 µM in [9]; more than 100 µM at Glutamate NMDA receptor. Besides, the 50% inhibitory concentration (IC50) in assay [1] is 16 µM; in assay [2], 25 µM. Besides, the pIC50 was 4.8 in [1] and 4.6 in assay [2].

On to `COC(=O)CCC(CC(=O)C(=O)O)C(=O)O` (racemic), for which the Km in the assay with Escherichia coli [11] was 610 µM. In addition, in the assay with Escherichia coli [12], the kcat is 33.6%.

Take `N[C@@H](Cn1oc(=O)[nH]c1=O)C(=O)O` [QUISQUALATE]: in assay [4] (read-out: Ki), the Ki amounted to 0.171 µM.

In the case of `C/C(=C\C=C\[C@@H](C)C(=O)O)[C@H]1CN[C@H](C(=O)O)[C@H]1CC(=O)O` [DOMORIC ACID], the Ki is 0.00111 µM in assay [4] (read-out: Ki); 0.00107 µM in assay [4] (read-out: pKi (converted)); 0.00604 µM in assay [8] (read-out: Ki); 0.00575 µM in [8] (read-out: pKi (converted)); 0.04 µM in [13].

On to `N[C@@H](C[C@@H](CCC(=O)O)C(=O)O)C(=O)O`, for which, on Glutamate NMDA receptor, the Ki is 52 µM. Besides, the IC50 in assay [1] and in assay [2] was more than 100 µM in each case.

In the case of `O=C(O)C(=O)CC(COCc1ccccc1)C(=O)O` (racemic), the Michaelis-Menten constant (Km) in the assay with Escherichia coli [11] was 90 µM. For the same molecule, the kcat with Escherichia coli [12] is 11%.

Take `C=C(C)[C@H]1CN[C@H](C(=O)O)[C@H]1CC(=O)O` [KAINIC ACID]: the Ki in assay [13] came to 0.0047 µM.

In the case of `N[C@@H](C[C@@H](COCc1ccccc1)C(=O)O)C(=O)O`, the Ki on Glutamate NMDA receptor worked out at 26 µM. Moreover, in assay [1], the IC50 amounted to 12 µM and the negative-log IC50 (pIC50) amounted to 4.93. The molecule also registered an IC50 in assay [2] of more than 100 µM.
